Measurements published in ChEMBL document CHEMBL1158499, “Synthesis and antidepressant activity of optical isomers of 2-(4-benzylpiperazin-1-yl)-1-(5-chloro-6-methoxynaphthalen-2-yl) propan-1-ol (SIPI5056)” (Bioorg Med Chem Lett, 2010).
pIC50: −log10 of the molar value.

What was measured:
Transporter = Transporter (Rattus norvegicus, UniProt Q63380); assay: Inhibition of [3H]norepinephrine reuptake at rat brain frontal cortex norepinephrine transporter; format: tissue-based
Procedure, shortened: (§1)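 Rat frontal cortex synaptosomes prepared at 4 °C: tissue homogenized in ice-cold 0.32 M sucrose, spun at 1500g for 10 min, and the supernatant spun at 20,000g for 30 min. The pellet was resuspended in buffer and protein measured. Synaptosomes were preincubated with compound 5 min at 37 °C, then given 300 nM [3H]-DA or [3H]-NA for 5 min at 37 °C. Uptake was stopped on ice and samples filtered and washed with artificial cerebral fluid before scintillation counting. Active uptake was taken as the 37 °C minus 0 °C difference.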

[1] = (§2) Toxicity in po dosed mouse; format: organism-based; conditions: in vivo
Procedure, shortened: (§3)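 Acute toxicity was tested in mice given the compound orally. The LD50 was reported in mg/kg or g/kg.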

Mus musculus [2] = assay: Antidepressant activity in po dosed mouse by forced tail suspension assay; format: functional
Procedure, shortened: (§4)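 Mice received a single oral dose of each isomer; the ED50 (mg/kg) was derived from the forced swimming and tail suspension tests.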

[3] = molecular target: Sodium-dependent serotonin transporter (Rattus norvegicus, UniProt P31652); assay: Inhibition of [3H]5HT reuptake at rat brain frontal cortex serotonin transporter; format: tissue-based
Procedure, shortened: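 Rats were decapitated and the frontal cortex was dissected on ice. The tissue was homogenised in ice-cold 0.32 M sucrose and spun at 1500g for 10 min, then the supernatant at 20,000g for 30 min (4 °C). Synaptosomes were preincubated with compound for 5 min at 37 °C. [3H]-5-HT (300 nM) was added for 5 min at 37 °C. The reaction was stopped on ice, then filtered and counted. Active uptake was taken as the 37 °C minus 0 °C difference.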

[4] = molecular target: Sodium-dependent dopamine transporter (Rattus norvegicus, UniProt P23977); assay: Inhibition of [3H]dopamine reuptake at rat brain frontal cortex dopamine transporter; format: tissue-based; procedure, shortened: as §1
Mus musculus [5] = assay: as §2; format: organism-based; conditions: in vivo; procedure, shortened: as §3
Mus musculus [6] = assay: Antidepressant activity in po dosed mouse by forced swimming test; format: functional; procedure, shortened: as §4

Chain of Sodium-dependent dopamine transporter (P23977 whole entry): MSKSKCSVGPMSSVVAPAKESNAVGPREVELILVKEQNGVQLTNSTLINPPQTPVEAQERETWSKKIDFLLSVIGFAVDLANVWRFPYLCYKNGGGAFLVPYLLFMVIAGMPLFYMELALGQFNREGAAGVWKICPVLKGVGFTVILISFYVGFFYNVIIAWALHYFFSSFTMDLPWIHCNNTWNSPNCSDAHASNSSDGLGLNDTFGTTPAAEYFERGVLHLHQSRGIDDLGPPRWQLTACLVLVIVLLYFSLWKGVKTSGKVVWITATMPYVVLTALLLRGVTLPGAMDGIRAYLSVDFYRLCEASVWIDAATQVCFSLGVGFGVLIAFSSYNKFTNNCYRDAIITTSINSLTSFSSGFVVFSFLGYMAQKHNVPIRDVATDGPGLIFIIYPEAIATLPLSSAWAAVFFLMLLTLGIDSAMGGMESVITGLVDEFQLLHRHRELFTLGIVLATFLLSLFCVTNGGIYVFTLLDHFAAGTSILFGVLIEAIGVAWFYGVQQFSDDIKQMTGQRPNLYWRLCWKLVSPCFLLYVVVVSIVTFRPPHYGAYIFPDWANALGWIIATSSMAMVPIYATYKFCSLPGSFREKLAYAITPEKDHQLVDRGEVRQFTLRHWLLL
Chain of Sodium-dependent serotonin transporter (P31652 whole entry): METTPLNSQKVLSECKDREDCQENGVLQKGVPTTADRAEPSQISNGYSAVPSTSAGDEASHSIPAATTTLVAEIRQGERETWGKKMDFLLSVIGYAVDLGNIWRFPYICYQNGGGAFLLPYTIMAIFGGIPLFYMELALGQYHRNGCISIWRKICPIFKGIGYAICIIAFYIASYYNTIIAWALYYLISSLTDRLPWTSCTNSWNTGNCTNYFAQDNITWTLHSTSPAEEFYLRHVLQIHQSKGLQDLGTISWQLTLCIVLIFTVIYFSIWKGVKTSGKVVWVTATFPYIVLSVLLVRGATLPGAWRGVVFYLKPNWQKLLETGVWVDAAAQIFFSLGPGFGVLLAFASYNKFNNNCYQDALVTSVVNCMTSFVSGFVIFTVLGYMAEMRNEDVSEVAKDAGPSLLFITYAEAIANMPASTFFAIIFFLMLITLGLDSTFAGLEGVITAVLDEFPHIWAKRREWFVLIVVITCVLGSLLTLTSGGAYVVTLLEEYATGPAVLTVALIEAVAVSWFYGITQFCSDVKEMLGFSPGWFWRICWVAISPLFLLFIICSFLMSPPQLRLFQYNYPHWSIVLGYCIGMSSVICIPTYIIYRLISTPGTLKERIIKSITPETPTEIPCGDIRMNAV
Chain of Transporter (Q63380 whole entry): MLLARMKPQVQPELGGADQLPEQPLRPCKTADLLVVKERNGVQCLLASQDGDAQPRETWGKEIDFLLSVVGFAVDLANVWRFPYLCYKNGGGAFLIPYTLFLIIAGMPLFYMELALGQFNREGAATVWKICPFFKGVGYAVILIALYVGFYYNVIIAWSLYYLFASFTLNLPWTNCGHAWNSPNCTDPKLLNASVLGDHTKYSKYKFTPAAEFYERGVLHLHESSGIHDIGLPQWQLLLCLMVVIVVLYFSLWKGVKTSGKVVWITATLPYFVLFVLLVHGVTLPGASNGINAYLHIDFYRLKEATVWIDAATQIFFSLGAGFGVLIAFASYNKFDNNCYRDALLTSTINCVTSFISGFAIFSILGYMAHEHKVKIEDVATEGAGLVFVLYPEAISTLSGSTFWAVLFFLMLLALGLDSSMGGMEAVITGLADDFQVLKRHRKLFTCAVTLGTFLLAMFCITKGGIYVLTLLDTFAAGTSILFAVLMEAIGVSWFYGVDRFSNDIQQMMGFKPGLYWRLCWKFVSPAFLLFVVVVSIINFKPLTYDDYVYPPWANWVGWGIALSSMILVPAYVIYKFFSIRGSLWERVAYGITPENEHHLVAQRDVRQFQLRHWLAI

| Structure (SMILES) | pIC50 (Transporter) | LD50 [1] [mg/kg] | ED50 (Mus musculus [2]) [mg/kg] | pIC50 [3] | pIC50 [4] | LD50 (Mus musculus [5]) [mg/kg] | ED50 (Mus musculus [6]) [mg/kg] |
| --- | --- | --- | --- | --- | --- | --- | --- |
| COc1ccc2cc([C@@H](O)[C@@H](C)N3CCN(Cc4ccccc4)CC3)ccc2c1Cl | 5.90 | 200 | 24.5 | 6.43 | < 3.00 | – | – |
| COc1ccc2cc([C@@H](O)[C@H](C)N3CCN(Cc4ccccc4)CC3)ccc2c1Cl | 6.73 | 1030 | 12.6 | – | – | – | – |
| COc1ccc2cc([C@H](O)[C@H](C)N3CCN(Cc4ccccc4)CC3)ccc2c1Cl (racemic) | – | – | – | – | – | > 1500 | – |
| COc1ccc2cc([C@H](O)[C@@H](C)N3CCN(Cc4ccccc4)CC3)ccc2c1Cl (racemic) | – | – | – | – | – | > 220 | – |
| COc1ccc2cc([C@H](O)[C@H](C)N3CCN(Cc4ccccc4)CC3)ccc2c1Cl | 6.37 | – | 27.9 | 6.08 | < 3.00 | 300 | – |
| COc1ccc2cc([C@H](O)[C@@H](C)N3CCN(Cc4ccccc4)CC3)ccc2c1Cl | 5.15 | – | 16.5 | 6.26 | 5.00 | 1171 | 24.5 |
